Measured values of several laboratories.
Protocols differ between the studies behind these lines. In brackets after ≈: the same amount, converted by molar mass.
Organism: Staphylococcus aureus

| Structure (SMILES) | assay | test system | conditions | quantity | value |
| --- | --- | --- | --- | --- | --- |
| CCS(=O)(=O)Oc1ccc(C=NNC(=O)CSc2nc3ccc(Cl)cc3c(=O)n2-c2ccccc2)cc1 | microbial growth, well diffusion | MRSA | 20 µg/mL | inhibition zone | 2 mm |
| O=C(/C=C/C=C/c1ccccc1)c1ccccc1OCc1ccc(Cl)c(Cl)c1 | microbial growth, well diffusion | MTCC96 | 1000 µg/mL, 18 h | inhibition zone | 7 mm |
| COc1ccc(C=NNC(=O)CSc2nc3c(C)cccc3c(=O)n2-c2ccccc2)cc1OS(C)(=O)=O | microbial growth, well diffusion | MRSA | 20 µg/mL | inhibition zone | 3 mm |
| O=C(/C=C/C=C/c1ccccc1)c1ccccc1OCc1ccccc1Cl | microbial growth, well diffusion | MTCC96 | 1000 µg/mL, 18 h | inhibition zone | 7 mm |
| CC(=O)NC[C@H]1CN(c2ccc(N3CCOCC3)c(F)c2)C(=O)O1 | microbial growth | MRSA | clinical isolate | MIC90 | 2 µg/mL (≈ 5.93 µM) |
| CCCS(=O)(=O)Oc1cc(C=NNC(=O)CSc2nc3c(C)cccc3c(=O)n2-c2ccccc2)ccc1OC | microbial growth, well diffusion | MRSA | 20 µg/mL | inhibition zone | 2 mm |
| CC1(C)S[C@@H]2[C@H](NC(=O)[C@H](N)c3ccccc3)C(=O)N2[C@H]1C(=O)O | microbial growth | MSSA | clinical isolate | MIC90 | 64 µg/mL (≈ 183 µM) |
| CN(C)CCCN1c2ccccc2Sc2ccc(C(F)(F)F)cc21 | microbial killing, broth dilution | ATCC43300 | 18 h | MBC | 64 µg/mL |
| C=C[C@]1(C)C[C@@H](OC(=O)CS[C@@H]2C[C@H]3CC[C@@H](C2)N3C)[C@]2(C)[C@H](C)CC[C@]3(CCC(=O)[C@H]32)[C@@H](C)[C@@H]1O | microbial growth | MSSA | clinical isolate | MIC90 | 0.0625 µg/mL (≈ 0.121 µM) |
| CCCS(=O)(=O)Oc1cc(C=NNC(=O)CSc2nc3ccc(Cl)cc3c(=O)n2-c2ccccc2)ccc1OC | microbial growth, well diffusion | MRSA | 20 µg/mL | inhibition zone | 2 mm |
| CN[C@H](CC(C)C)C(=O)N[C@H]1C(=O)N[C@@H](CC(N)=O)C(=O)N[C@H]2C(=O)N[C@H]3C(=O)N[C@H](C(=O)N[C@H](C(=O)O)c4cc(O)cc(O)c4-c4cc3ccc4O)[C@H](O)c3ccc(c(Cl)c3)Oc3cc2cc(c3O[C@@H]2O[C@H](CO)[C@@H](O)[C@H](O)[C@H]2O[C@H]2C[C@](C)(N)[C@H](O)[C@H](C)O2)Oc2ccc(cc2Cl)[C@H]1O | microbial growth, broth dilution | ATCC29213 |  | MIC | 1 µg/mL (≈ 0.69 µM) |
| CC[C@H]1OC(=O)[C@H](C)[C@@H](O[C@H]2C[C@@](C)(OC)[C@@H](O)[C@H](C)O2)[C@H](C)[C@@H](O[C@@H]2O[C@H](C)C[C@H](N(C)C)[C@H]2O)[C@](C)(O)C[C@@H](C)/C(=N\OCOCCOC)[C@H](C)[C@@H](O)[C@]1(C)O | microbial growth | MSSA | clinical isolate | MIC90 | 64 µg/mL (≈ 76.5 µM) |
| [H]/N=C(/N)N[C@H]1[C@H](O)[C@@H](O)[C@H](O[C@@H]2O[C@@H](C)[C@](O)(C=O)[C@H]2O[C@@H]2O[C@@H](CO)[C@H](O)[C@@H](O)[C@@H]2NC)[C@@H](N/C(N)=N\[H])[C@@H]1O | microbial growth, well diffusion | MTCC96 | 1000 µg/mL, 18 h | inhibition zone | 24 mm |
| CN[C@H](CC(C)C)C(=O)N[C@H]1C(=O)N[C@@H](CC(N)=O)C(=O)N[C@H]2C(=O)N[C@H]3C(=O)N[C@H](C(=O)N[C@H](C(=O)O)c4cc(O)cc(O)c4-c4cc3ccc4O)[C@H](O)c3ccc(c(Cl)c3)Oc3cc2cc(c3O[C@@H]2O[C@H](CO)[C@@H](O)[C@H](O)[C@H]2O[C@H]2C[C@](C)(N)[C@H](O)[C@H](C)O2)Oc2ccc(cc2Cl)[C@H]1O | microbial growth | MRSA | clinical isolate | MIC90 | 2 µg/mL (≈ 1.38 µM) |
| CCS(=O)(=O)Oc1ccc(C=NNC(=O)CSc2nc3c(C)cccc3c(=O)n2-c2ccccc2)cc1 | microbial growth, well diffusion | MRSA | 20 µg/mL | inhibition zone | 3 mm |
| COc1ccc2cc3[n+](cc2c1OC)CCc1cc2c(cc1-3)OCO2 | microbial growth |  | 24 h | MIC50 | 0.072 mM |
| CNC(C)C1CCC(N)C(OC2C(N)CC(N)C(OC3OCC(C)(O)C(NC)C3O)C2O)O1 (centres unmarked) | microbial killing, broth dilution | ATCC25923 | 24 h | MBC | 8 mM |
